Test results taken from ChEMBL document CHEMBL1145269, “Synthesis and evaluation of urea-based indazoles as melanin-concentrating hormone receptor 1 antagonists for the treatment of obesity” (Bioorg Med Chem Lett, 2005).

Columns and labels:
[1] = target: Melanin-concentrating hormone receptor (Homo sapiens, UniProt Q969V1+Q99705); experiment: Inhibition of Melanin-concentrating hormone (MCH) mediated [Ca2+] release in IMR-32 cells; assay type: functional, cell-based
[2] = target: Melanin-concentrating hormone receptor 1 (Homo sapiens) (UniProt Q99705); experiment: Inhibitory concentration against human Melanin-concentrating hormone receptor 1 expressed in IMR-32 cells using [125I]MCH
[3] = tested on: Mus musculus; experiment: Body weight of the mice after treatment with the compound (10 mg/kg, p.o.) on day 0 (Vehicle=45.0 1 0.7); n=12; assay type: functional
[4] = tested on: Mus musculus; experiment: Body weight of the mice after treatment with the compound (10 mg/kg, p.o.) on day 14 (Vehicle=46.9 1 0.8); n=12; assay type: functional
[5] = tested on: Mus musculus; experiment: Percent change of mice body weight after treatment with the compound (10 mg/kg, p.o.) to that of vehicle; n=12; assay type: functional
[6] = tested on: Mus musculus; experiment: Mean cumulative food intake of mice on day 1 after treatment with compound at 10 mg/kg; n=12; assay type: functional
Outline: (§1)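 DIO mice, kept on a high-fat diet (60 kcal % fat, 5.2 kcal/g) for about 16 weeks with ad libitum feeding. Given 10 mg/kg po by gavage qd for 14 days in 1% Tween 80/water at 4 mL/kg, alongside vehicle. Food weighed on the first day and periodically thereafter; cumulative intake reported at days 1, 5, 7, 11 and 14. Mean ± SEM, n = 12.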

[7] = tested on: Mus musculus; experiment: Mean cumulative food intake of mice on day 5 after treatment with compound at 10 mg/kg; n=12; assay type: functional; outline: as §1
[8] = tested on: Mus musculus; experiment: Mean cumulative food intake of mice on day 7 after treatment with compound at 10 mg/kg; n=12; assay type: functional; outline: as §1
[9] = tested on: Mus musculus; experiment: Mean cumulative food intake of mice on day 11 after treatment with compound at 10 mg/kg; n=12; assay type: functional; outline: as §1
[10] = tested on: Mus musculus; experiment: Mean cumulative food intake of mice on day 14 after treatment with compound at 10 mg/kg; n=12; assay type: functional; outline: as §1
[11] = tested on: Mus musculus; experiment: Body weight of the mice after treatment with the compound (30 mg/kg, p.o.) on day 0 (Vehicle=45.0 1 0.7); assay type: functional
[12] = tested on: Mus musculus; experiment: Body weight of the mice after treatment with the compound (100 mg/kg, p.o.) on day 0 (Vehicle=45.0 1 0.7); assay type: functional
[13] = tested on: Mus musculus; experiment: Body weight of the mice after treatment with the compound (30 mg/kg, p.o.) on day 14 (Vehicle=46.9 1 0.8); assay type: functional
[14] = tested on: Mus musculus; experiment: Body weight of the mice after treatment with the compound (100 mg/kg, p.o.) on day 14 (Vehicle=46.9 1 0.8); assay type: functional
[15] = tested on: Mus musculus; experiment: Percent change of mice body weight after treatment with the compound (30 mg/kg, p.o.) to that of vehicle; assay type: functional
[16] = tested on: Mus musculus; experiment: Percent change of mice body weight after treatment with the compound (100 mg/kg, p.o.) to that of vehicle; assay type: functional
[17] = tested on: Mus musculus; experiment: Compound (100 mg/kg, bid) tested for reduction of fat mass in mice (vehicle=22.1); assay type: functional
[18] = tested on: Mus musculus; experiment: Mean cumulative food intake of mice on day 1 after treatment with compound at 30 mg/kg; n=12; assay type: functional
Outline: (§2)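 Chronic study in DIO mice fed a 60 kcal % fat diet ad libitum, dosed by oral gavage bid for 14 days at 30 or 100 mg/kg in 1% Tween 80/water (4 mL/kg). Food weighed on the first day and periodically thereafter. Cumulative intake reported on days 1, 5, 7, 11 and 14; mean ± SEM, n = 12.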

[19] = tested on: Mus musculus; experiment: Mean cumulative food intake of mice on day 5 after treatment with compound at 30 mg/kg; n=12; assay type: functional; outline: as §2
[20] = tested on: Mus musculus; experiment: Mean cumulative food intake of mice on day 7 after treatment with compound at 30 mg/kg; n=12; assay type: functional; outline: as §2
[21] = tested on: Mus musculus; experiment: Mean cumulative food intake of mice on day 1 after treatment with compound at 100 mg/kg; n=12; assay type: functional; outline: as §2
[22] = tested on: Mus musculus; experiment: Mean cumulative food intake of mice on day 11 after treatment with compound at 30 mg/kg; n=12; assay type: functional; outline: as §2
[23] = tested on: Mus musculus; experiment: Mean cumulative food intake of mice on day 14 after treatment with compound at 30 mg/kg; n=12; assay type: functional; outline: as §2
[24] = tested on: Mus musculus; experiment: Mean cumulative food intake of mice on day 5 after treatment with compound at 100 mg/kg; n=12; assay type: functional; outline: as §2
[25] = tested on: Mus musculus; experiment: Mean cumulative food intake of mice on day 7 after treatment with compound at 100 mg/kg; n=12; assay type: functional; outline: as §2
[26] = tested on: Mus musculus; experiment: Mean cumulative food intake of mice on day 11 after treatment with compound at 100 mg/kg; n=12; assay type: functional; outline: as §2
[27] = tested on: Mus musculus; experiment: Mean cumulative food intake of mice on day 14 after treatment with compound at 100 mg/kg; n=12; assay type: functional; outline: as §2
[28] = Maximum brain compound (10mg/kg, p.o.) concentration in diet-induced obese mice; assay type: ADME, organism-based; parameters: dose 10 mg/kg, route oral; conditions: mouse, po
[29] = Maximum plasma compound (10 mg/kg, p.o.) concentration in diet-induced obese mice; assay type: ADME, organism-based; parameters: dose 10 mg/kg, route oral; conditions: mouse, po
[30] = Area under curve in diet-induced obese mice brain at 10 mg/kg (p.o.) concentration; n=3; assay type: ADME, organism-based; parameters: dose 10 mg/kg, route oral; conditions: mouse, in vivo, po
[31] = Area under curve in diet-induced obese mice plasma at 10 mg/kg (p.o.) concentration; n=3; assay type: ADME, organism-based; parameters: dose 10 mg/kg, route oral; conditions: mouse, in vivo, po
[32] = Area under curve in diet-induced obese mice brain at 10 mg/kg (p.o.) concentration; assay type: ADME, organism-based; parameters: dose 10 mg/kg, route oral; conditions: mouse, in vivo, po
[33] = Area under curve in diet-induced obese mice plasma at 10 mg/kg (p.o.) concentration; assay type: ADME, organism-based; parameters: dose 10 mg/kg, route oral; conditions: mouse, in vivo, po
[34] = target: Melanin-concentrating hormone receptor 1 (Homo sapiens) (UniProt Q99705); experiment: Inhibitory concentration against Melanin-concentrating hormone receptor 1 in human IMR-32 cells

COC[C@@H]1CCCN1CCn1ncc2cc(NC(=O)Nc3ccc(Oc4ccccc4)cc3)ccc21
IC50 [1]: 516 nM | IC50 [2]: 38.7 nM

CCN[C@@H](C)Cc1cccc(C(F)(F)F)c1 [DEXFENFLURAMINE]
Body weight [3]: 42.7 g | Body weight [4]: 39.8 g | Change in body weight [5]: 9.12% | Activity [6]: 0.89 | Activity [7]: 8.44 | Activity [8]: 17.8 | Activity [9]: 31.1 | Activity [10]: 39.9

O=C(Nc1ccc(Oc2ccccc2)cc1)Nc1ccc2c(cnn2CCN2CCC(F)(F)C2)c1
IC50 [1]: > 10000 nM | IC50 [2]: 305 nM

CC(C)CNCCn1ncc2cc(NC(=O)Nc3ccc(Oc4ccccc4)cc3)ccc21
IC50 [1]: 751 nM | IC50 [2]: 1.8 nM

NC(=O)C1CCN(CCCn2ncc3cc(NC(=O)Nc4ccc(Oc5ccccc5)cc4)ccc32)CC1
IC50 [1]: 2880 nM | IC50 [2]: 40.6 nM

O=C(Nc1ccc2cnn(CCN3CCCC3)c2c1)NC1CCN(Cc2ccccc2)CC1
IC50 [1]: > 10000 nM | IC50 [2]: 4510 nM

NC(=O)C1CCN(CCn2ncc3cc(NC(=O)Nc4ccc(Oc5ccccc5)cc4)ccc32)CC1
IC50 [1]: 171 nM | IC50 [2]: 134 nM

O=C(Nc1ccc(Oc2ccccc2)cc1)Nc1ccc2cnn(CCN3CCCC3)c2c1
IC50 [1]: > 10000 nM | IC50 [2]: 581 nM

O=C(Nc1ccc(OCc2ccccc2)cc1)Nc1ccc2c(cnn2CCN2CCCC2)c1
IC50 [1]: > 10000 nM | IC50 [2]: 41.3 nM

O=C(Nc1ccc(OCc2ccccc2)cc1)Nc1cccc2c1cnn2CCN1CCCC1
IC50 [1]: > 10000 nM | IC50 [2]: 1050 nM

O=C(Nc1ccc(Oc2ccccc2)cc1)Nc1ccc2c(cnn2CCN2CCCC2)c1
Body weight [11]: 42.3 g | Body weight [12]: 42.5 g | Body weight [13]: 42.3 g | Body weight [14]: 36.3 g | Change in body weight [15]: -3.41% | Change in body weight [16]: -17.1% | Activity [17]: 16.6 g | Activity [18]: 3 | Activity [19]: 11.2 | Activity [20]: 20.1 | Activity [21]: 2.17 | Activity [22]: 32.4 | Activity [23]: 39.8 | Activity [24]: 7.86 | Activity [25]: 13.6 | Activity [26]: 23.6 | Activity [27]: 29.4 | Cmax [28]: 260 ng/g | Cmax [29]: 246 ng/mL | AUC [30]: 1.43 µg/h/g | AUC [31]: 5.35 µg/h/g

O=C(Cc1ccc(OCc2ccccc2)cc1)Nc1ccc2cnn(CCN3CCCC3)c2c1
IC50 [1]: 11 nM | Cmax [29]: 596 ng/mL | AUC [32]: 1.33 µg·h/g | AUC [33]: 2.12 µg/h/mL | IC50 [34]: 1.4 nM
